Published values pooled from the literature.
Compare with care: the assays were run in different laboratories.
Target: Calcium/calmodulin-dependent protein kinase type II subunit gamma (CAMK2G, Homo sapiens, UniProt Q13555)

`CNCc1ccccc1-c1csc([C@H](C)Nc2nc(C)nc3cc(OC)c(OC)cc23)c1` has a remaining binding of 90% (cell-free assay; competition with immobilised ligand; 1 µM).
With `CS(=O)(=O)CCNCc1ccc(-c2ccc3ncnc(Nc4ccc(OCc5cccc(F)c5)c(Cl)c4)c3c2)o1` the remaining signal was 111% (cell-free assay; 0.5 µM).
`O=C(NC[C@@H]1[C@H]2CN(C(=O)OCc3cc(C(F)(F)F)cc(C(F)(F)F)c3)C[C@@H]12)c1ccc2[nH]nnc2c1` has a remaining binding of 85% (cell-free assay; competition with immobilised ligand; 1 µM).
The inhibition of `O=C(Nc1nccs1)C(c1cc(F)ccc1O)N1Cc2ccccc2C1=O` (centres unmarked) is reported as 9% (enzyme activity; inhibitor; 1 µM).
`Cc1ccc(C(=O)NCc2ccsc2)cc1C#Cc1cn(C(C)C)c2ncnc(N)c12` has an activity vs control of 101% (enzyme activity; inhibitor; 1 µM).
`O=C1NC(=O)c2cc(Nc3ccc(F)cc3)c(Nc3ccc(F)cc3)cc21` gave a remaining signal of 101% (cell-free assay; 0.5 µM).
The remaining activity of `COc1cc(Cl)c(C(=O)N[C@@H](CN[C@H]2CC[C@@H](N)CC2)Cc2ccc(C#N)cc2)cc1-c1ccc(CN[C@H](C)c2ccc(C)cc2)o1` is reported as 87% (enzyme activity; inhibitor; 1 µM).
`C[C@@H]1CCN(C(=O)CC#N)C[C@@H]1N(C)c1ncnc2[nH]ccc12` gave a remaining signal of 127% (cell-free assay; 0.5 µM).
For `Cc1sc(C(=O)NC2COC2)cc1-n1cc(NC(=O)Nc2c(F)cccc2Cl)cn1`, the remaining activity was 102% (enzyme activity; inhibitor; 10 µM).
With `Nc1ncnc2occ(-c3ccc(NC(=O)Nc4cc(C(F)(F)F)ccc4F)cc3)c12` the remaining signal was 71% (cell-free assay; 20 µM).
The inhibition of `CNC(=O)c1cc(Oc2ccc(NC(=O)Nc3ccc(Cl)c(C(F)(F)F)c3)cc2)ccn1` is reported as 51% (cell-free assay; 0.3 µM).
`CCN(CC)c1ccc(C2=NNC(=O)CC2C)cc1[N+](=O)[O-]` (centres unmarked) gave a remaining activity of 119% (enzyme activity; inhibitor; 10 µM).
The remaining binding of `O=C1CCc2cc(Nc3cc(OC4CCOCC4)c([N+](=O)[O-])cc3Cl)ccc2N1` is reported as 100% (cell-free assay; competition with immobilised ligand; 1 µM).
The inhibition of `CC/C(=N\NC(=O)NCc1cccc(O)c1)c1ccc(O)c(C)c1O` is reported as -5.1% (enzyme activity; inhibitor; 0.1 µM).
`C[C@@H]1CN(c2cc(-c3nn(C)c4ccc(OC5(C)CC5)cc34)ncn2)C[C@H](C)O1` has a remaining binding of 90% (cell-free assay; competition with immobilised ligand; 1 µM).
`Cc1cc(NC(=O)c2cccc3cc(-c4cccc5[nH]nc(N)c45)ccc23)ccc1F` has an activity vs control of 106% (enzyme activity; inhibitor; 0.1 µM).
With `Cc1nc(Cc2cccc(C(F)(F)F)c2)sc1-c1ccc(C(N)=O)nc1` the remaining binding was 93% (cell-free assay; competition with immobilised ligand; 1 µM).
`CC(C)(O)[C@H]1CC[C@H](Nc2ccc3ncc(-c4cccc(C(F)(F)F)c4)n3n2)CC1` has a remaining activity of 95.1% (enzyme activity; inhibitor; 1 µM).
`CN([C@@H]1CCc2c(CC(=O)O)c3cc(S(C)(=O)=O)ccc3n2C1)S(=O)(=O)c1ccc(F)cc1` gave a remaining binding of 100% (cell-free assay; competition with immobilised ligand; 1 µM).
For `CC(C)(C)c1nc(-c2cccc(NS(=O)(=O)c3c(F)cccc3F)c2F)c(-c2ccnc(N)n2)s1`, the remaining activity was 102% (enzyme activity; inhibitor; radiometric; 1 µM).
